From ChEMBL document CHEMBL2417547 (J Med Chem, 2013)

Legend:
[1] = target: T1, Cytochrome P450 11B2, mitochondrial (Homo sapiens, UniProt P19099); experiment: Inhibition of human CYP11B2 expressed in hamster V79MZh cells using [1,2-3H]-11-deoxycorticosterone as substrate; format: cell-based
T1 sequence (P19099 whole entry): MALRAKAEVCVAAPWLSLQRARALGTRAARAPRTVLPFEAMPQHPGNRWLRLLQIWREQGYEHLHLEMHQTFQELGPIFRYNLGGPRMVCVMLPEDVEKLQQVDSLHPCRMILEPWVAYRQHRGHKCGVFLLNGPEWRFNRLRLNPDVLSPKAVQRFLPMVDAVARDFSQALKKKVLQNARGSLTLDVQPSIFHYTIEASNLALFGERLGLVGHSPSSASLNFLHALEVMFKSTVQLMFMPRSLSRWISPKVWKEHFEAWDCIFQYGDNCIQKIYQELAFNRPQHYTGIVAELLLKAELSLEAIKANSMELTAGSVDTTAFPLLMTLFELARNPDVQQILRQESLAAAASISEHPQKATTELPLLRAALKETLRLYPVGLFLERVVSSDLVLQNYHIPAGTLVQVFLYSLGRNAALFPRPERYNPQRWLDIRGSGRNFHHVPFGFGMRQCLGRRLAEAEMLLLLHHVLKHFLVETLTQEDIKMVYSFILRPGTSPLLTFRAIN
Method in brief: (§1)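 V79MZh hamster fibroblasts expressing human CYP11B1 or CYP11B2 were incubated with [1,2-3H]-11-deoxycorticosterone (100 nM) plus inhibitor at a range of concentrations. The selectivity factor is IC50(CYP11B2)/IC50(CYP11B1).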

Homo sapiens = species on record: Homo sapiens; experiment: Selectivity factor, ratio of IC50 for human CYP11B2 to IC50 for human CYP11B1
Method in brief: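 V79MZh hamster fibroblasts expressing human CYP11B1 or CYP11B2 were incubated with [1,2-3H]-11-deoxycorticosterone (100 nM) plus inhibitor at a range of concentrations. […] The selectivity factor is IC50(CYP11B2)/IC50(CYP11B1).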

[2] = target: T2, Cytochrome P450 11B1, mitochondrial (Homo sapiens, UniProt P15538); experiment: Inhibition of human CYP11B1 expressed in hamster V79MZh cells using [1,2-3H]-11-deoxycorticosterone as substrate; format: cell-based; method in brief: as §1
T2 sequence (P15538 whole entry): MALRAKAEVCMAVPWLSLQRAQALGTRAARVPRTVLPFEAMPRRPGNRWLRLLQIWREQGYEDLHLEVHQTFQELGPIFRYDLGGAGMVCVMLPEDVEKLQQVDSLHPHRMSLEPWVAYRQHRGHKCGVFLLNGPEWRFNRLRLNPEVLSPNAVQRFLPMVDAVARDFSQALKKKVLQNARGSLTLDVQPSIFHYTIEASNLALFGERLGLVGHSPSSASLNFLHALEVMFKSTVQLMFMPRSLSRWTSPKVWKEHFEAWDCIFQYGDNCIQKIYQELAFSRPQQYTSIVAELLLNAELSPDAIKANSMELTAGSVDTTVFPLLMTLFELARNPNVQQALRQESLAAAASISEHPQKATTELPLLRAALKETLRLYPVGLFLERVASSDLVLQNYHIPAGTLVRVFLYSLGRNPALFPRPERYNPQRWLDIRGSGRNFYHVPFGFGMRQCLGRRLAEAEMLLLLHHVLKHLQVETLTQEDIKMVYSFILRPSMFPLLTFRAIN

[3] = Cytotoxicity against HEK293 cells after 24 hrs; format: cell-based; conditions: human, read-out: LC50
Method in brief: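 HEK 293 cells seeded at 2 × 10⁵ cells per well; compounds added 24 h after seeding at 1% final DMSO. Living cell mass determined after 24 h incubation; LC₅₀ calculated. Doxorubicin positive control, rifampicin negative control. Mean of more than three repeats.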

CYP17 = target: T3, CYP17 (Homo sapiens, UniProt P05093); experiment: Inhibition of human CYP17 expressed in Escherichia coli co-expressing rat NADPH-P450 reductase using progesterone as substrate at 2 uM relative to control; conditions: probe progesterone
T3 sequence (P05093 whole entry): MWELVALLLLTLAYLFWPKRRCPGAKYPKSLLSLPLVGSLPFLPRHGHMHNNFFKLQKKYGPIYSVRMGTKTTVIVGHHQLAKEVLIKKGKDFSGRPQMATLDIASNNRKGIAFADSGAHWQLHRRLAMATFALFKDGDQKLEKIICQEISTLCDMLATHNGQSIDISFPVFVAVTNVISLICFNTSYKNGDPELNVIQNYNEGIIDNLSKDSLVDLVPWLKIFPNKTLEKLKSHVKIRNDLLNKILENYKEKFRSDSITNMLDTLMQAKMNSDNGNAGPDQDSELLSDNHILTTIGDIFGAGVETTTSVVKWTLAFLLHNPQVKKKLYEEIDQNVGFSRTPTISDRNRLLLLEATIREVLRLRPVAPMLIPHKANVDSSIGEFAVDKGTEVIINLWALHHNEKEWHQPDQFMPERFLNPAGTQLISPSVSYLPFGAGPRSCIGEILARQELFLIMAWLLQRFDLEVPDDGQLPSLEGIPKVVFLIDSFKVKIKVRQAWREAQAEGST
Method in brief: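 Human CYP17 expressed in E. coli, co-expressing rat NADPH-P450 reductase. Progesterone substrate at 25 μM with NADPH cofactor. Test compound at 2 μM. Percent inhibition is the mean of at least three experiments (deviations <25%); values ≤5% are treated as not significant.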

CYP19 (aromatase) = target: T4, CYP19 (aromatase) (Homo sapiens, UniProt P11511); experiment: Inhibition of microsomal CYP19 in human placenta using [1beta-3H]-androstenedione as substrate at 2 uM by 3H2O method relative to control; conditions: placental microsomes, probe [1beta-3H]-androstenedione
T4 sequence (P11511 whole entry): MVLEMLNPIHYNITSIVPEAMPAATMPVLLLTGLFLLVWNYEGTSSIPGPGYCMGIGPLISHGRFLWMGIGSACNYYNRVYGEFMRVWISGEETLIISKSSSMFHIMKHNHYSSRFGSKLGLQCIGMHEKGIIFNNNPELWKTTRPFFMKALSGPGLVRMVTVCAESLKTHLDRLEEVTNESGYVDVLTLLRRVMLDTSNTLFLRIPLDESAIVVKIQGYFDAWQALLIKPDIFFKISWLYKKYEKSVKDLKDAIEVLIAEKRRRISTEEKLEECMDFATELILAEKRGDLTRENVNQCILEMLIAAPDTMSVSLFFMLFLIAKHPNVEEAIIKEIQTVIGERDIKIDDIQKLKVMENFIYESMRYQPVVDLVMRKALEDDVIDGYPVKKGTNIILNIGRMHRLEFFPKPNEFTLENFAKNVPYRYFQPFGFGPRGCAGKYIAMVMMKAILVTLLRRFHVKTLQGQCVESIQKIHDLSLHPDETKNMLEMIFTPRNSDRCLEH
Method in brief: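 Human placental microsomes as the CYP19 source, with [1β-3H]androstenedione at 500 nM. Activity read by 3H2O release. Compound at 2 μM. Percent inhibition is the mean of at least three experiments (deviations <25%); values ≤5% are not significant.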

Row | IC50 [1] [nM] | Ratio IC50 (Homo sapiens) | IC50 [2] [nM] | inhibition at 2 µM (CYP17) [%] | inhibition at 2 µM (CYP19 (aromatase)) [%] | Structure (SMILES) | CC50 at 24 h [3] [nM]
1 | 621 | 6.4 | 98 |  |  | c1ccc(-c2ccc(Cc3ccncc3)cn2)cc1 | 
2 |  |  |  |  |  | COc1cccc2c1C(=O)c1c(O)c3c(c(O)c1C2=O)C[C@@](O)(C(=O)CO)C[C@@H]3O[C@H]1C[C@H](N)[C@H](O)[C@H](C)O1 [DOXORUBICIN] | 4300
3 | 1020 | 5.6 | 181 |  |  | c1cn(Cc2ccc(-c3ccsc3)nc2)cn1 | 
4 | 92 | 3.4 | 28 |  |  | CCC(c1ccc(-c2ccccc2)nc1)n1ccnc1 (configuration not stated) | 
5 | 220 | 1.5 | 151 |  |  | c1ccc2c(-c3ccc(C(C4CC4)n4ccnc4)cn3)cccc2c1 (configuration not stated) | 
6 | 28 | 2.4 |  |  |  | CC(C)C(c1ccc(-c2ccccc2)nc1)n1ccnc1 (configuration not stated) | 
7 | 656 | 9.7 | 68 |  |  | c1ccc2c(-c3ccc(Cn4ccnc4)cn3)cccc2c1 | 
8 | 302 | 3.5 | 87 |  |  | c1ccc(-c2ncc(Cn3ccnc3)c3ccccc23)cc1 | 
9 | 1420 | 13.3 | 107 |  |  | c1ccc(-c2ccc(Cn3ccnc3)cn2)cc1 | 
10 | 25 | 1.2 | 21 |  |  | c1ccc(-c2ccc(C(C3CC3)n3ccnc3)cn2)cc1 (configuration not stated) | 
11 |  |  |  | 3 |  | CC(C)(C(=O)c1cccnc1)c1cccnc1 [METYRAPONE] | 
12 | 273 | 4.6 | 60 |  |  | CC(c1ccc(-c2cccc3ccccc23)nc1)n1ccnc1 (configuration not stated) | 
13 | 322 | 10.1 | 32 | 4 | 0 | c1ccc(-c2ccc(Cc3cccnc3)cn2)cc1 | 
14 | 1020 | 1.7 | 610 |  |  | c1ccc(-c2cnc(Cn3ccnc3)cn2)cc1 | 
15 | 4540 | 2.7 | 1710 |  |  | c1ccc(-c2ccc(Cn3ccnc3)nn2)cc1 | 
16 | 3110 | 12.9 | 240 |  |  | c1ccc(-c2ccc(Cc3cncnc3)cn2)cc1 | 

Row | IC50 [1] [nM] | Ratio IC50 (Homo sapiens) | IC50 [2] [nM] | inhibition at 2 µM (CYP17) [%] | inhibition at 2 µM (CYP19 (aromatase)) [%] | Structure (SMILES) | CC50 at 24 h [3] [nM]
17 | 23 | 4.2 | 6 |  |  | c1ccc(-c2ccc(Cc3cncc4ccccc34)cn2)cc1 | 
18 | 836 | 16.4 | 51 |  |  | Oc1cncc(Cc2ccc(-c3ccccc3)nc2)c1 | 
19 | 200 | 6.1 | 33 | 13 | 1 | CC(c1ccc(-c2ccccc2)nc1)n1ccnc1 (configuration not stated) | 
20 | 25 | 5.1 | 5 |  |  | COc1cncc(Cc2ccc(-c3ccccc3)nc2)c1 | 
21 | 419 | 3.4 | 125 |  |  | Fc1cncc(Cc2ccc(-c3ccccc3)nc2)c1 | 
22 | 19 | 2.4 | 8 |  |  | Cc1ccncc1Cc1ccc(-c2ccccc2)nc1 | 
23 | 74 | 1.1 | 69 |  |  | c1ccc(-c2ccc(C(c3ccco3)n3ccnc3)cn2)cc1 (configuration not stated) | 
24 | 31 | 2.8 | 11 |  |  | c1cn(C(c2ccc(-c3ccsc3)nc2)C2CC2)cn1 (configuration not stated) | 
25 |  |  |  |  |  | CO[C@H]1/C=C/O[C@@]2(C)Oc3c(C)c(O)c4c(O)c(c(/C=N/N5CCN(C)CC5)c(O)c4c3C2=O)NC(=O)/C(C)=C\C=C\[C@H](C)[C@H](O)[C@@H](C)[C@@H](O)[C@@H](C)[C@H](OC(C)=O)[C@@H]1C [RIFAMPIN] | > 100000
26 | 0.5 | 0.4 | 1.3 |  |  | c1ccc(-c2cncc(Cc3ccc(-c4ccccc4)nc3)c2)cc1 | 
27 | 2920 | 6.9 | 427 |  |  | NC(=O)c1cncc(Cc2ccc(-c3ccccc3)nc2)c1 | 
28 | 1880 | 1.9 | 1020 |  |  | c1ccc(-c2ccc(Oc3cccnc3)cn2)cc1 | 
29 | 110 | 0.9 | 124 |  |  | c1ccc(-c2ccc(C(c3ccccc3)n3ccnc3)cn2)cc1 (configuration not stated) | 
30 | 151 | 9.1 | 21 |  |  | CC(c1ccc(-c2ccsc2)nc1)n1ccnc1 (configuration not stated) | 
31 | > 5000 |  | > 5000 |  |  | c1ccc(-c2ccc(Nc3cccnc3)cn2)cc1 | 

Row | Structure (SMILES) | IC50 [1] [nM] | Ratio IC50 (Homo sapiens) | IC50 [2] [nM] | inhibition at 2 µM (CYP17) [%] | inhibition at 2 µM (CYP19 (aromatase)) [%] | CC50 at 24 h [3] [nM]
32 | c1ccc(-c2ncc(Cn3ccnc3)cn2)cc1 | > 5000 | > 5 | 1120 |  |  | 
